From ChEMBL document CHEMBL1130289, “Polyanion inhibitors of human immunodeficiency virus and other viruses. 5. Telomerized anionic surfactants derived from amino acids” (J Med Chem, 1997)

Legend:
[1] = tested on: Human immunodeficiency virus 1; experiment: Concentration required to inhibit by 50% syncytium formation between MOLT-4 cells and HIV-1(IIIB); assay type: functional, organism-based; details: Human immunodeficiency virus 1, MOLT-4
Method in brief: (§1)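 Uninfected MOLT-4 cells were co-cultured with HUT-78 cells chronically infected with HIV-1 (IIIB) or HIV-2 (ROD), in the presence of compound. The end point was syncytium formation, and IC50 is the concentration giving 50% inhibition. Values are means of two separate experiments.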

[2] = tested on: Sindbis virus; experiment: Concentration required to inhibit Sindbis induced cytopathicity in Vero cells by 50%; assay type: functional, organism-based
Method in brief: (§2)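 Virus was added to the cell monolayers in the presence of compound. Incubation continued until the viral cytopathic effect was scored. IC50 is the concentration that reduced virus-induced cytopathicity by 50%.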

[3] = tested on: Human alphaherpesvirus 1; experiment: Concentration required to inhibit HSV-1 TK-(B2006) induced cytopathicity in E6SM cells by 50%; details: Human alphaherpesvirus 1, E6SM
[4] = tested on: Human immunodeficiency virus 1; experiment: Inhibitory concentration required to inhibit HIV-induced cytopathicity in CEM-4 cells by 50% based in the MTT assay; Not active; assay type: functional, organism-based
[5] = tested on: Vaccinia virus; experiment: Concentration required to inhibit Vaccinia induced cytopathicity in E6SM cells by 50%; assay type: functional, organism-based; details: Orthopoxvirus vaccinia
[6] = tested on: Tacaribe virus; experiment: Concentration required to inhibit Tacaribe induced cytopathicity in Vero cells by 50%; assay type: functional, cell-based; details: Mammarenavirus tacaribeense
[7] = tested on: Human immunodeficiency virus 2; experiment: Concentration required to inhibit HIV-2 induced cytopathicity in MT-4 cells by 50%; assay type: functional, organism-based; details: Human immunodeficiency virus 2, MT4
Method in brief: (§3)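 MT-4 cells were infected with HIV-1 (strain HTLV-IIIB/LAI) or HIV-2 (strain LAV-2 ROD) and exposed to compound. IC50 is the concentration that inhibited HIV-induced cytopathicity by 50%. Values are means of two separate experiments.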

[8] = tested on: Human immunodeficiency virus 1; experiment: Concentration required to inhibit HIV-1 induced cytopathicity in MT-4 cells by 50%; assay type: functional, organism-based; details: Human immunodeficiency virus 1, MT4; method in brief: as §3
[9] = tested on: Vesicular stomatitis virus; experiment: Concentration required to inhibit vesicular stomatitis induced cytopathicity in E6SM cells by 50%; assay type: functional, organism-based
[10] = tested on: Vero; experiment: Minimum cytotoxic concentration required to cause a microscopically detectable alteration of normal cell morphology in Vero cells; assay type: functional, Chlorocebus sabaeus
Method in brief: (§4)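 Uninfected E6SM, HeLa or Vero cells were exposed to compound and examined by microscopy. MCC is the lowest concentration causing a detectable alteration of normal cell morphology.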

[11] = tested on: Human alphaherpesvirus 2; experiment: Concentration required to inhibit HSV-2(G) induced cytopathicity in E6SM cells by 50%; details: Human alphaherpesvirus 2, E6SM
[12] = tested on: Mammalian orthoreovirus 1; experiment: Concentration required to inhibit reovirus-1 induced cytopathicity in Vero cells by 50%; assay type: functional, organism-based; details: Mammalian orthoreovirus 1, Vero; method in brief: as §2
[13] = tested on: Poliovirus 1; experiment: Concentration required to inhibit Polio-1 induced cytopathicity in HeLa cells by 50%; assay type: functional, organism-based; details: Enterovirus C
[14] = tested on: HEL; experiment: Minimum cytotoxic concentration required to cause a microscopically detectable alteration of normal cell morphology in HEL cells; assay type: functional, Homo sapiens
[15] = tested on: Human immunodeficiency virus 2; experiment: Concentration required to inhibit by 50% syncytium formation between MOLT-4 cells and HIV-2 (ROD) infected HUT-78 cells; assay type: functional, organism-based; details: Human immunodeficiency virus 2, MOLT-4; method in brief: as §1
[16] = tested on: Human betaherpesvirus 5; experiment: Concentration required to inhibit HCMV(AD169) induced cytopathicity in HEL cells by 50%; assay type: functional, organism-based; details: Human betaherpesvirus 5, HEL; method in brief: as §2
[17] = tested on: Human betaherpesvirus 5; experiment: Concentration required to inhibit HCMV(Davis) induced cytopathicity in HEL cells by 50%; assay type: functional, organism-based; details: Human betaherpesvirus 5, HEL; method in brief: as §2
[18] = tested on: Semliki Forest virus; experiment: Concentration required to inhibit forest induced cytopathicity in Vero cells by 50%; assay type: functional, organism-based; method in brief: as §2
[19] = tested on: HeLa; experiment: Minimum cytotoxic concentration required to cause a microscopically detectable alteration of normal cell morphology in HeLa cells; assay type: functional, Homo sapiens; method in brief: as §4
[20] = tested on: CEM-4; experiment: Cytotoxic concentration required to reduce the viability of uninfected cells by 50% after 5 days of incubation in the presence on CEM-4 cells.; assay type: functional; details: Homo sapiens, CEM-4, 120 h
Method in brief: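 Uninfected CEM-4 cells were incubated with compound for 5 days. CC50 is the concentration that reduced viability by 50%. Values average at least two separate experiments.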

[21] = tested on: E6SM; experiment: Minimum cytotoxic concentration required to cause a microscopically detectable alteration of normal cell morphology in E6SM cells; assay type: functional, Homo sapiens; method in brief: as §4
[22] = tested on: Human alphaherpesvirus 1; experiment: Concentration required to inhibit HSV-1(KOS) induced cytopathicity in E6SM cells by 50%; details: Human alphaherpesvirus 1, E6SM
[23] = tested on: Junin virus; experiment: Concentration required to inhibit Junin induced cytopathicity in Vero cells by 50%; assay type: functional, organism-based; details: Mammarenavirus juninense
[24] = tested on: Coxsackievirus; experiment: Concentration required to inhibit Coxsackie induced cytopathicity in HeLa cells by 50%; assay type: functional, organism-based; method in brief: as §2
[25] = tested on: MT4; experiment: Concentration required to reduce the viability of mock-infected MT-4 cells by 50%; assay type: functional; details: Homo sapiens
Method in brief: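 Mock-infected MT-4 cells were exposed to compound. CC50 is the concentration that reduced cell viability by 50%. Values are means of two separate experiments.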

[26] = tested on: Human respirovirus 3; experiment: Concentration required to inhibit parainfluenza-3 induced cytopathicity in Vero cells by 50%; assay type: functional, organism-based; details: Human respirovirus 3, Vero; method in brief: as §2

Row | Structure (SMILES) | IC50 [1] | IC50 [2] | IC50 [3] | IC50 [4] | IC50 [5] | IC50 [6] | IC50 [7] | IC50 [8] | IC50 [9] | IC50 [11] | IC50 [12] | IC50 [13] | MMC [14] | IC50 [15] | IC50 [16] | IC50 [17] | IC50 [18] | MMC [19] | CC50 [20] | IC50 [22] | other results
1 | CCCCCCCCCCCCSCCCCCCCCCCCCC(=O)NCCCCCCCCCCC(=O)NCCC(=O)[O-].[Na+] | 10 µg/mL | > 200 µg/mL | 20 µg/mL | Not Active | > 200 µg/mL | 50 µg/mL | 12 µg/mL | 3 µg/mL | > 200 µg/mL | 20 µg/mL | > 200 µg/mL | > 200 µg/mL | >50 µg/mL | 10 µg/mL | 25 µg/mL | 20 µg/mL | > 200 µg/mL | >200 µg/mL | 42 µg/mL | 20 µg/mL | MMC [10]: >200 µg/mL; MMC [21]: >200 µg/mL; IC50 [23]: 43 µg/mL; IC50 [24]: > 200 µg/mL; CC50 [25]: > 250 µg/mL; IC50 [26]: > 200 µg/mL
2 | CCCCCCCCCCCCSCCCCCCCCCCC(=O)N(C)CCCCCCCCCCC(=O)[O-].[Na+] | 150 µg/mL | > 200 µg/mL | > 200 µg/mL | Not Active | > 200 µg/mL | > 50 µg/mL | 70 µg/mL | 28 µg/mL | > 200 µg/mL | 70 µg/mL | > 200 µg/mL | > 200 µg/mL | >50 µg/mL | 150 µg/mL | > 50 µg/mL | > 50 µg/mL | > 200 µg/mL | >200 µg/mL | > 200 µg/mL | > 200 µg/mL | MMC [10]: >200 µg/mL; MMC [21]: >400 µg/mL; IC50 [23]: > 50 µg/mL; IC50 [24]: > 200 µg/mL; CC50 [25]: 128 µg/mL; IC50 [26]: > 200 µg/mL
3 | CCCCCCCCCCCCSCCCCC(=O)NCCCCCCCCCCC(=O)NCCC(=O)[O-].[Na+] | 30 µg/mL | > 200 µg/mL | 70 µg/mL | Not Active | > 200 µg/mL | 43 µg/mL | 27 µg/mL | 6 µg/mL | > 200 µg/mL | 20 µg/mL | > 200 µg/mL | > 200 µg/mL | >50 µg/mL | 6 µg/mL | 30 µg/mL | 23 µg/mL | > 200 µg/mL | >200 µg/mL | > 300 µg/mL | 40 µg/mL | MMC [10]: >200 µg/mL; MMC [21]: 400 µg/mL; IC50 [23]: 50 µg/mL; IC50 [24]: > 200 µg/mL; CC50 [25]: > 250 µg/mL; IC50 [26]: > 200 µg/mL
4 | CCCCCCCCCCCCSCCCCCCCCCCC(=O)N(CC)CCCCCCCCCCC(=O)NCCC(=O)[O-].[Na+] | 30 µg/mL | > 200 µg/mL | 150 µg/mL | Not Active | > 200 µg/mL | > 50 µg/mL | 30 µg/mL | 13 µg/mL | > 200 µg/mL | 20 µg/mL | > 200 µg/mL | > 200 µg/mL | >50 µg/mL | 30 µg/mL | 50 µg/mL | 20 µg/mL | > 200 µg/mL | >200 µg/mL | 50 µg/mL | 70 µg/mL | MMC [10]: >200 µg/mL; IC50 [23]: > 50 µg/mL; IC50 [24]: > 200 µg/mL; CC50 [25]: > 250 µg/mL; IC50 [26]: > 200 µg/mL
5 | CCCCCCCCCCCCSCCCCCCCCCCCCCCCCCCCCCCC(=O)NCCCCCCCCCCC(=O)[O-].[Na+] | 150 µg/mL | > 100 µg/mL | > 100 µg/mL | Not Active | > 100 µg/mL | > 50 µg/mL | 69 µg/mL | 55 µg/mL | > 100 µg/mL | > 100 µg/mL | > 100 µg/mL | > 200 µg/mL | >50 µg/mL | 150 µg/mL | > 50 µg/mL | > 50 µg/mL | > 100 µg/mL | >200 µg/mL | 99 µg/mL | > 100 µg/mL | MMC [21]: >200 µg/mL; IC50 [23]: > 50 µg/mL; IC50 [24]: > 200 µg/mL; CC50 [25]: > 250 µg/mL; IC50 [26]: > 100 µg/mL
6 | CCCCCCCCCCCCSCCCCCCCCCCCCCCCCCCCCCCCCCCCCCCCCCCCCCCCCC(=O)NCCCCCCCCCCC(=O)[O-].[Na+] | 30 µg/mL | > 200 µg/mL | > 100 µg/mL | Not Active | > 100 µg/mL | > 50 µg/mL | 1.3 µg/mL | 5 µg/mL | > 100 µg/mL | 20 µg/mL | > 200 µg/mL | > 200 µg/mL | >50 µg/mL | 50 µg/mL | 40 µg/mL | 15 µg/mL | > 200 µg/mL | >200 µg/mL | > 50 µg/mL | > 100 µg/mL | MMC [10]: >200 µg/mL; MMC [21]: 200 µg/mL; IC50 [23]: > 50 µg/mL; IC50 [24]: > 200 µg/mL; CC50 [25]: > 250 µg/mL; IC50 [26]: > 200 µg/mL
